Results from different studies.
Each line is one published result; the experiments were not run side by side.
Target: Histamine H3 receptor (HRH3, Homo sapiens, UniProt Q9Y5N1)

| SMILES | test | setting | inhibition [%] |
| --- | --- | --- | --- |
| CCN(Cc1ccccc1C(F)(F)F)C(=O)C1CCN(S(=O)(=O)c2ccc3[nH]ncc3c2)CC1 | ligand displacement, radioligand | 10 µM | 6 |
| O=C(c1ccc(F)cc1)N(Cc1ccccc1)C1CCCCC1 | cell-free assay | 10 µM | 15 |
| CN1CCN(CCCOc2ccc(=O)n(-c3ccc(Cl)c(Cl)c3)n2)CC1 | ligand displacement | 1 µM | 38.2 |
| CCCNc1nc2ccccc2n1Cc1ccc(Cl)cc1 | ligand displacement | 10 µM | -5.56 |
| COc1ccc(-n2nc(OCCCN3CCCCC3)ccc2=O)cc1 | ligand displacement | 1 µM | 23.3 |
| CC(=O)Nc1ncc(CN2CCC[C@H](Cc3cc(C)nc(C)c3)C2)s1 | ligand displacement | 10 µM | 10.8 |
| N#Cc1cc(Cn2c(N3CCCC3)nc3ccccc32)ccc1F | ligand displacement | 10 µM | 1.97 |
| CCS(=O)(=O)c1cc2cc(C[C@](O)(CC(C)(C)c3ccc(F)cc3C(N)=O)C(F)(F)F)[nH]c2cn1 | ligand displacement | 10 µM | 11.7 |
| CCN(CC)c1ccc(C2Nc3ccc(C(=O)c4ccccc4)cc3NC3=C2C(=O)CC(C)(C)C3)cc1 (stereo not drawn) | ligand displacement, radioligand | 10 µM | 43 |
